How the values were obtained:
Format in all cases: functional
[1] = system: Aphis craccivora; experiment: Insecticidal activity against adult Aphis craccivora (cowpea aphid) assessed as […] activity at 500 mg/l after 24 hr
Summary of the method: (§1)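 Apterous adult aphids (40−60 per horsebean seedling) on seedlings dipped 5 s in DMF stock diluted with water containing Triton X-100 (0.1 mg L⁻¹); series concentrations 500.0, 250.0, 125.0 mg L⁻¹ and others. Held at 25 ± 1 °C, 50% RH. Triton water served as control. Mortality scored at 24 h, three repetitions, corrected, probit analysis.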

[2] = system: Empoasca; experiment: Insecticidal activity against Empoasca (Green Leafhopper)
[3] = system: Aphis craccivora; experiment: Insecticidal activity against adult Aphis craccivora (cowpea aphid) assessed as […] activity after 24 hr; summary of the method: as §1
[4] = system: Aphis craccivora; experiment: Repellent activity against adult Aphis craccivora (cowpea aphid) at 500 mg/l
Summary of the method: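 Y-tube olfactometer choice test. Aphid-free horsebean seedlings were dipped 5 s in DMF-dissolved compound diluted in water with Triton X-100 (0.1 mg L⁻¹) and dried. Treated and control seedlings were placed in opposite arms, and apterous adults were introduced into the third arm. The olfactometer was covered with black cloth at 25 ± 1 °C, 50% RH. Adults per arm were counted after 1 h; three repeats.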

Compound | mortality at 500 µg/mL [1] | other results
CCOC1CCC([N+](=O)[O-])=C(N(CC)Cc2ccc(Cl)nc2)N1C (stereo unspecified) | 17.7% | 
N/C(=C\[N+](=O)[O-])NCc1ccc(Cl)nc1 |  | LC95 [2]: >200 ppm
CCC1CC(OC(C)C)N(C)C(NCc2ccc(Cl)nc2)=C1[N+](=O)[O-] (stereo unspecified) | 83.6% | 
CCOC1CC(C)C([N+](=O)[O-])=C(NCc2ccc(Cl)nc2)N1CC (stereo unspecified) | 85.2% | 
CCCOC1CC(C)C([N+](=O)[O-])=C(NCc2ccc(Cl)nc2)N1CC (stereo unspecified) | 94.6% | 
CCN1C(NCc2ccc(Cl)nc2)=C([N+](=O)[O-])C(C)CC1OC(C)C (stereo unspecified) | 75% | 
CCC1CC(OC)N(CC)C(NCc2ccc(Cl)nc2)=C1[N+](=O)[O-] (stereo unspecified) | 84.5% | 
CCCOC1CC(CC)C([N+](=O)[O-])=C(NCc2ccc(Cl)nc2)N1CC (stereo unspecified) | 93.4% | 
COC1CC(C)C([N+](=O)[O-])=C2N(Cc3cnc(Cl)s3)CCN21 (stereo unspecified) | 100% | LC50 [3]: 190 µM
C=CCOC1CC(C)C([N+](=O)[O-])=C(N(CC)Cc2ccc(Cl)nc2)N1C (stereo unspecified) | 19.5% | 
COC1CCC([N+](=O)[O-])=C(N(C)Cc2ccc(Cl)nc2)N1C (stereo unspecified) | 21.6% | 
CCOC1CCC([N+](=O)[O-])=C(N(C)Cc2ccc(Cl)nc2)N1C (stereo unspecified) | 23.3% | 
CCCOC1CCC([N+](=O)[O-])=C(N(C)Cc2ccc(Cl)nc2)N1C (stereo unspecified) | 15.2% | 
CC(C)OC1CCC([N+](=O)[O-])=C(N(C)Cc2ccc(Cl)nc2)N1C (stereo unspecified) | 17.6% | 
C=CCOC1CCC([N+](=O)[O-])=C(N(C)Cc2ccc(Cl)nc2)N1C (stereo unspecified) | 15.8% | 
COC1CC(C)C([N+](=O)[O-])=C(N(C)Cc2ccc(Cl)nc2)N1C (stereo unspecified) | 23.4% | 

Compound | mortality at 500 µg/mL [1] | other results
CCOC1CC(C)C([N+](=O)[O-])=C(N(C)Cc2ccc(Cl)nc2)N1C (stereo unspecified) | 17.1% | 
CCCOC1CC(C)C([N+](=O)[O-])=C(N(C)Cc2ccc(Cl)nc2)N1C (stereo unspecified) | 28.3% | 
CC(C)OC1CC(C)C([N+](=O)[O-])=C(N(C)Cc2ccc(Cl)nc2)N1C (stereo unspecified) | 25.9% | 
CCN(Cc1ccc(Cl)nc1)C1=C([N+](=O)[O-])CCC(O)N1C (stereo unspecified) | 16.2% | 
CCN(Cc1ccc(Cl)nc1)C1=C([N+](=O)[O-])CCC(OC)N1C (stereo unspecified) | 24.3% | 
CCCOC1CCC([N+](=O)[O-])=C(N(CC)Cc2ccc(Cl)nc2)N1C (stereo unspecified) | 23.7% | 
CCN(Cc1ccc(Cl)nc1)C1=C([N+](=O)[O-])CCC(OC(C)C)N1C (stereo unspecified) | 15.3% | 
CCN(Cc1ccc(Cl)nc1)C1=C([N+](=O)[O-])C(C)CC(OC)N1C (stereo unspecified) | 27.6% | 
CCOC1CC(C)C([N+](=O)[O-])=C(N(CC)Cc2ccc(Cl)nc2)N1C (stereo unspecified) | 31.8% | Repellency [4]: 66.4%
CCCOC1CC(C)C([N+](=O)[O-])=C(N(CC)Cc2ccc(Cl)nc2)N1C (stereo unspecified) | 27.2% | 
CCN(Cc1ccc(Cl)nc1)C1=C([N+](=O)[O-])C(C)CC(OC(C)C)N1C (stereo unspecified) | 25.8% | 
CC(C)OC1CC(C)C([N+](=O)[O-])=C2N(Cc3ccc(Cl)nc3)CCN21 (stereo unspecified) | 100% | LC50 [3]: 262 µM
O=[N+]([O-])/N=C1\NCCN1Cc1ccc(Cl)nc1 [IMIDACLOPRID] | 100% | LC50 [3]: 30.9 µM
CCN(Cc1ccc(Cl)nc1)/C(=C/[N+](=O)[O-])NC [NITENPYRAM] |  | LC95 [2]: 40 ppm
CCCOC1CC(C)C([N+](=O)[O-])=C2N(Cc3ccc(Cl)nc3)CCN21 (stereo unspecified) [PAICHONGDING] | 100% | LC50 [3]: 91.8 µM

Reference: ChEMBL document CHEMBL3046551, “Design, synthesis, and particular biological behaviors of chain-opening nitromethylene neonicotinoids with cis configuration” (2012)
